Test results taken from ChEMBL document CHEMBL4350959, “Design and Identification of a Novel, Functionally Subtype Selective GABAA Positive Allosteric Modulator (PF-06372865)” (J Med Chem, 2019).
In brackets after ≈: the same amount, converted by molar mass.

Experiments:
[1] = Lipophilicity, log D of the compound; type: physicochemical; conditions: octanol/water
Method in brief: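 LogD was either measured or calculated with an internal logD model.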

[2] = Oral bioavailability in dog; type: ADME, organism-based, Canis lupus familiaris; conditions: in vivo
[3] = Volume of distribution at steady state in dog; type: ADME, Canis lupus familiaris; conditions: in vivo, read-out: Vdss
[4] = Solubility of the compound at pH 6.5; type: physicochemical; conditions: buffer
[5] = Oral bioavailability in rat; type: ADME, organism-based; conditions: in vivo
[6] = Volume of distribution at steady state in rat; type: ADME; conditions: in vivo, read-out: Vdss
[7] = Permeability in RRCK cells; type: ADME, cell-based, Canis lupus familiaris, MDCKII-LE; conditions: dog, MDCK; read-out: permeability
Method in brief: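 Transcellular permeability across Ralph Russ canine kidney (RRCK) cell monolayers, reported as x10^-6 cm/sec.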

Structure (SMILES)	logD [1]	other results
CCn1cnc2c(-c3ccc(F)c(-c4ccc(S(=O)(=O)C5CC5)cc4OC)c3)cnnc21	2.7	–
CCn1cnc2c(-c3ccc(Cl)c(-c4ccc(S(=O)(=O)CC)cc4OC)c3)cnnc21	3.1	–
CCn1cnc2c(-c3ccc(F)c(-c4ccc(S(=O)(=O)CC)cc4)c3)cnnc21	2.9	–
CCn1cnc2c(-c3ccc(F)c(-c4ccc(S(C)(=O)=O)cc4OC)c3)cnnc21	2.5	–
CCn1cnc2c(-c3ccc(F)c(-c4ccc(S(=O)(=O)C(C)C)cc4OC)c3)cnnc21	3	–
CCn1cnc2c(-c3ccc(F)c(-c4ccc(S(=O)(=O)CC)cc4F)c3)cnnc21	2.6	–
CCn1cnc2c(-c3ccc(F)c(-c4ccc(S(=O)(=O)C5COC5)cc4OC)c3)cnnc21	2.2	–
CCn1cnc2c(-c3ccc(F)c(-c4ccc5c(c4)C(=O)N(C)C5)c3)cnnc21	2.6	–
CCn1cnc2c(-c3ccc(F)c(-c4cccnc4)c3)cnnc21	2.6	–
CCS(=O)(=O)c1ccc(-c2cc(-c3cnnc4c(OC)cnn34)ccc2F)cc1	2.8	–
CCn1cnc2c(-c3ccc(F)c(-c4ccc(S(=O)(=O)CC)cc4Cl)c3)cnnc21	3.2	–
Cc1cc(-c2cc(-c3cnnc4c3ncn4C(C)C)ccc2F)ccn1	3.1	–
CC(=O)N1CC(Oc2cc(-c3cnnc4c3ncn4C(C)C)ccc2F)C1	1.6	–
CCc1cnn2c(-c3ccc(F)c(-c4ccc(S(=O)(=O)CC)cc4)c3)cnnc12	3.5	–
CCn1cnc2c(-c3ccc(F)c(-c4cccc(C(=O)NC)c4)c3)cnnc21	2.8	–
CCn1cnc2c(-c3ccc(F)c(Oc4cccc(S(=O)(=O)CC)c4)c3)cnnc21	2.3	–
CCn1cnc2c(-c3ccc(F)c(OCc4ccccn4)c3)cnnc21	2.5	–

Structure (SMILES)	logD [1]	other results
CCn1cnc2c(-c3ccc(F)c(Oc4cnc(C#N)nc4)c3)cnnc21	2	–
CCn1cnc2c(-c3ccc(F)c(Oc4ccnc(C)c4)c3)cnnc21	2.6	–
CC(C)n1cnc2c(-c3ccc(F)c(Oc4ccc(C#N)cn4)c3)cnnc21	2.7	–
CCn1nnc2c(-c3ccc(F)c(-c4ccc(S(=O)(=O)CC)cc4)c3)cnnc21	3.3	–
CCn1cnc2c(-c3ccc(F)c(-c4ccc5c(c4)CN(C)C5=O)c3)cnnc21	2.7	–
CCn1cnc2c(-c3ccc(F)c(Oc4ccc(C#N)cn4)c3)cnnc21	2.3	–
N#Cc1ccc(Oc2cc(-c3cnnc4c3ncn4C3CC3)ccc2F)nc1	2.3	–
CCn1cnc2c(-c3ccnc(OC)c3)cnnc21	1.5	–
CCn1cnc2c(-c3ccc(F)c(-c4cc(C(=O)NC)ccc4F)c3)cnnc21	3	–
CCn1cnc2c(-c3ccc(F)c(-c4ccc(C(=O)N(C)C)cc4)c3)cnnc21	2.5	–
CCc1cnn2c(-c3ccc(F)c(-c4ccc(S(=O)(=O)CC)cc4)c3)ccnc12	3.9	–
CCn1cnc2c(-c3ccc(F)c(-c4cc5c(cc4OC)C(=O)N(C)C5)c3)cnnc21	2.6	bioavailability [2]: 43%; Vd [3]: 2.61 L/kg; solubility [4]: 15 µM (≈ 6.26 µg/mL); bioavailability [5]: 76%; Vd [6]: 0.55 L/kg; Papp [7]: 21 ×10⁻⁶ cm/s
Cc1cc(-c2cc(-c3cnnc4c3ncn4C3CC3)ccc2F)ccn1	2.9	–
CCn1cnc2c(-c3ccnc(Oc4cccc(S(=O)(=O)CC)c4)c3)cnnc21	1.6	–
CCn1cnc2c(-c3ccnc(Oc4ccccc4)c3)cnnc21	2.6	–
CCOc1cc(S(=O)(=O)CC)ccc1-c1cc(-c2cnnc3c2ncn3CC)ccc1F	3.3	–
CCn1cnc2c(-c3ccc(F)c(-c4ccc(S(=O)(=O)CC)cc4OC)c3)cnnc21 [DARIGABAT]	2.7	bioavailability [2]: 130%; Vd [3]: 3.4 L/kg; solubility [4]: 95 µM (≈ 41.8 µg/mL); bioavailability [5]: 99%; Vd [6]: 2.1 L/kg; Papp [7]: 17 ×10⁻⁶ cm/s
